Bioassay records: PubChem, several laboratories
FAS TE block: inhibitors of human fatty acid synthase thioesterase domain; recombinant FAS-TE, OMFH fluorogenic substrate, fluorescence endpoint; P49327; inhibition, % at 15 µM; AID 602261; 360,000 compounds, 0.67% hits;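 active means compounds whose normalised, plate-corrected inhibition of enzyme fluorescence in the single-dose primary screen is 50% or more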
Target sequence (P49327 whole entry, looked up, the tested form may be a part): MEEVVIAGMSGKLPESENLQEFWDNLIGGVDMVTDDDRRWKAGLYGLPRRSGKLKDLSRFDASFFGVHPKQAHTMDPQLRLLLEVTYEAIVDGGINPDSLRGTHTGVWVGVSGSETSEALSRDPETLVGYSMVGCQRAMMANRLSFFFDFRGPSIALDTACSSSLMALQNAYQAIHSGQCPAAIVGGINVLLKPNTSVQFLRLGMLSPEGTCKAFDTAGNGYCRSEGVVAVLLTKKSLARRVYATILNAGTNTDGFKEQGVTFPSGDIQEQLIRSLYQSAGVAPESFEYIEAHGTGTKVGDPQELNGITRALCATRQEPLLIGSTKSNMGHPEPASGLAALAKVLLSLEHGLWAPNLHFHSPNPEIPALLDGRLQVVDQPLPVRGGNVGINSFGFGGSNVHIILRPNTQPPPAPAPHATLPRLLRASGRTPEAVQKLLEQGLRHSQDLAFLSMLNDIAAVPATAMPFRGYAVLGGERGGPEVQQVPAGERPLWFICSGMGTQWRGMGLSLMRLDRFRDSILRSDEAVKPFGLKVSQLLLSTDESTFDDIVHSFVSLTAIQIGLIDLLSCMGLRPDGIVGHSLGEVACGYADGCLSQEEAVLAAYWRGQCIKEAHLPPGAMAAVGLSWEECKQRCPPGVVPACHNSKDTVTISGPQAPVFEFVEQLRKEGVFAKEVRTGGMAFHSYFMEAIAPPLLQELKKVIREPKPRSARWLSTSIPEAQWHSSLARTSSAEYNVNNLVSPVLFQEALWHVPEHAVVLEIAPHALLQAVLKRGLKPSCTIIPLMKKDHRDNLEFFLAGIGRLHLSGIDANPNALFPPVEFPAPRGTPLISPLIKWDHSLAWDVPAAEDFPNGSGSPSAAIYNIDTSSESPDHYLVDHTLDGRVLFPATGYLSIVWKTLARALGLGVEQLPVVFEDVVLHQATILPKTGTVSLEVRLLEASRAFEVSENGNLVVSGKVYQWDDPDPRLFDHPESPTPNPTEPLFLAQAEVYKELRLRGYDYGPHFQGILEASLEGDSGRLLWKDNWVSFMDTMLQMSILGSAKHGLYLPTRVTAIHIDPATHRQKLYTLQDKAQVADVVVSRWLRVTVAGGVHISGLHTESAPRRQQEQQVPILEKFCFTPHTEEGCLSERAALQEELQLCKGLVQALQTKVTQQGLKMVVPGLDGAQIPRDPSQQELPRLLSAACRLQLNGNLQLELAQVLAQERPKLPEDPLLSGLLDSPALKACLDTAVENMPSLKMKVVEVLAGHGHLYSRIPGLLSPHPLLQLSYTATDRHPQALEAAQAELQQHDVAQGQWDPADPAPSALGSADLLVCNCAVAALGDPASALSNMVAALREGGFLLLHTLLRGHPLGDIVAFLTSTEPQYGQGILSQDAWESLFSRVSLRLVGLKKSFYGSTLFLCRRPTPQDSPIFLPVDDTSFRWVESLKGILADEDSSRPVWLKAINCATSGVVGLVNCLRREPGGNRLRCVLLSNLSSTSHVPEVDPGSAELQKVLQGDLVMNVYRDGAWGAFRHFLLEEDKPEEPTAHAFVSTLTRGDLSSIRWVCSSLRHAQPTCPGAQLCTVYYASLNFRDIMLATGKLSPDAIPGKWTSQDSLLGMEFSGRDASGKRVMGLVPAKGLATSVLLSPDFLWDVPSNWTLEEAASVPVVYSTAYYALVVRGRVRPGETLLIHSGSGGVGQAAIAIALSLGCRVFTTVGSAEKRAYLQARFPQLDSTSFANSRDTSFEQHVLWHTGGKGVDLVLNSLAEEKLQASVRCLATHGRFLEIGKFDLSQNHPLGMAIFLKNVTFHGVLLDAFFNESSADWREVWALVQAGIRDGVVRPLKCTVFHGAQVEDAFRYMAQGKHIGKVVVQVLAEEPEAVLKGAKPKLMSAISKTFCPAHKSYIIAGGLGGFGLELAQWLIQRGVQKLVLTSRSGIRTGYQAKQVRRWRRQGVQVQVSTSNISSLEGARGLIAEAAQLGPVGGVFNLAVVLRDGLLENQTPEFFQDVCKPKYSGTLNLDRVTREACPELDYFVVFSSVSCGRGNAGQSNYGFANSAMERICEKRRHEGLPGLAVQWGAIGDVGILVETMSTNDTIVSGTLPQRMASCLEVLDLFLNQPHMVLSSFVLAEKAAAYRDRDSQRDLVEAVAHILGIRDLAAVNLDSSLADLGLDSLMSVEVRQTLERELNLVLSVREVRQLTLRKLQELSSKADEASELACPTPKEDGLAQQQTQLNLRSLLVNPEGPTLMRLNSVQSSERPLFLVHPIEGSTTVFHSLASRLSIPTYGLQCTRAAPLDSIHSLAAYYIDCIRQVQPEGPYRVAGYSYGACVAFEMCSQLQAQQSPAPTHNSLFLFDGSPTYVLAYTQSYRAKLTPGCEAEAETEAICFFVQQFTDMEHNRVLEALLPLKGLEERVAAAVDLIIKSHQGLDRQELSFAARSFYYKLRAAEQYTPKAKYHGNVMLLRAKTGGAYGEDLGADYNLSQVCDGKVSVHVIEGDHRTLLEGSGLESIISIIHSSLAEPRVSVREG
Arr AP2 block: blocks beta-arrestin peptide binding to AP2 adaptin; FITC-arrestin peptide / GST-AP2 beads, flow cytometry; AP2 beta2 appendage carries R879A mutation; inhibition, % at 10 µM; 340,000 compounds, 0.31% hits;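 active means inhibition above a set limit, near 3 SD of compounds lacking own fluorescence, cut at about 54% in these data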
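Measured by: flow cytometry, FL1 (488/535 nm); Material: AP2 appendage R879A on GSH beads; Evaluation: percent response; Timing: pre-incubation 12 min, peptide binding 1 h, room temperature; Also added: 50 nM FITC-arrestin peptide; Medium: PBS with 0.05% Tween 20 and 0.1% BSA.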
iPSC survival up: enhancers of human iPSC single-cell survival; survival enhancement, % at 20 µM; 360,000 compounds, 0.044% hits; hiPSC single-cell survival, ATPlite luminescence; 100% = ROCK inhibitor wells, 0% = DMSO; AID 602274; in the data active means survival enhancement above about 18%;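 further: cells exposed to compounds for 16 hours before the ATP read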
Cardio protect: modulators protecting cardiomyocytes from myocardial damage. AID 588492. protection from H2O2 cell death, % at 20 µM. 360,000 compounds, 0.63% hits. H9c2 cardiomyocytes, H2O2 injury protection, ATPLite, 2 h;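 active means compounds giving at least 50% protection of heart cells from peroxide-induced death in the single-dose screen, raw or plate-pattern-corrected value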
GRIN3A LBD mod: NR3A (human) ligand-binding domain modulation; NR3A LBD differential scanning fluorimetry, Tm shift; 0% = protein alone, 100% = glycine-bound protein; Tm shift relative to glycine control, % at 25 µM; 340,000 compounds, 2.5% hits;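 active means melting temperature shift of at least 10% of the positive control shift, at one fixed dose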
SENP1 inh: inhibitors of human SENP1 SUMO protease catalytic domain | Q9P0U3 | recombinant SENP1 catalytic domain, CyPet-SUMO1-YPet FRET cleavage | inhibition, % at 10 µM | 360,000 compounds, 0.21% hits | AID 624204;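 active means inhibition at least 30% at 10 µM, raw YFP signal under a set limit, fluorescence ratio 0.5 to 1.5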
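Controls: no-enzyme wells low, DMSO-plus-enzyme wells high control. Test system: human recombinant His6-tagged SENP1 catalytic domain enzyme. Reagent: SFCypet-SUMO1-SFYpet FRET protein substrate, 25 nM final. Doses: one dose per compound, 10 µM, 0.5% DMSO. Detection: FRET, CFP and YFP emission. Timing: 50 min reaction at room temperature.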
FAS-TE conf: FAS thioesterase (human) inhibition, confirmation; shares compounds with FAS TE block; AID 624325; recombinant FAS-TE, OMFH fluorogenic substrate, fluorescence; inhibition, % at 15 µM; 2,300 compounds, 45% hits;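 active means compounds inhibiting the enzyme by at least 50% at 15 µM in any one of the replicates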
Numbers stand for hits; n = inactive; x = not tested or not shown. Shown are actives, neighbours in structure and some others; about 4% of the full set was active somewhere.

SMILES	FAS TE block	Arr AP2 block	iPSC survival up	Cardio protect	GRIN3A LBD mod	SENP1 inh	FAS-TE conf
COc1ccccc1-c1cc(C(=O)N/N=C/C=C/c2ccccc2[N+](=O)[O-])c2ccccc2n1	63	n	n	54	n	n	n
O=C(COC(=O)c1cc([N+](=O)[O-])ccc1N1CCOCC1)Nc1ccccc1OC(F)F	74	n	n	n	n	n	79
COc1cc2c(-c3ccc4[nH]ccc4c3)c(-c3ccc(C#N)cc3)oc(=O)c2cc1OC	55	n	n	n	n	n	n
O=C1NC(Cc2ccccc2)c2nc3cc(F)ccc3c(=O)n2-c2cc3ccccc3cc21 (centres undefined)	92	x	n	n	x	n	n
COc1ccc(NC(=O)C2(C)CCN2C(=O)CC2CCCC2)cc1OC (centres undefined)	n	x	n	n	x	n	x
O=C(Nc1ccc(OC(F)(F)F)cc1)c1cccc(-n2cnnn2)c1	56	n	n	n	n	n	n
Cc1ccc(C2CC(c3cccs3)=NN2C(=O)CSc2nc(=O)n3cc(C)ccc3n2)cc1 (centres undefined)	51	n	n	n	n	n	n
CCOC(=O)C1CCN(C(=O)CCn2c(=O)oc3ccccc32)CC1	n	x	n	n	x	n	x
O=C(/C=C/c1cccc([N+](=O)[O-])c1)NCCSCc1cccc(Cl)c1	58	n	n	n	n	n	66
COc1ccc(Nc2cc(C(=O)N3CCc4ccccc4C3)c3ccccc3n2)c(OC)c1	61	x	n	n	n	n	n
COc1ccc(CNC(=O)/C=C/c2cc([N+](=O)[O-])ccc2OC(F)F)cc1	82	n	n	n	n	n	65
N#Cc1ccsc1NC(=O)COc1ccc(-c2nnco2)cc1	n	n	n	n	n	n	x
CC(C)COc1cccc(-c2cc(C(=O)N/N=C/c3ccncc3)c3ccccc3n2)c1	n	n	n	n	n	n	x
Cc1ccc(-c2csc(NC(=O)COc3ccc(N(C)S(=O)(=O)c4ccc(C)cc4)cc3)n2)cc1	n	n	n	n	n	n	x
COC(=O)Nc1cc([N+](=O)[O-])ccc1OC	n	n	n	n	n	n	x
CC(=O)OCCCNc1cc(Sc2nc3ccccc3s2)c2nonc2c1[N+](=O)[O-]	82	n	n	n	n	n	67
Cc1cc(NC(=O)COC(=O)c2cc([N+](=O)[O-])ccc2N2CCOCC2)ccc1Br	79	n	n	n	x	n	80
COc1ccccc1/C=C(\NC(=O)c1ccc(OC)c(OC)c1)C(=O)Nc1cccc([N+](=O)[O-])c1	88	n	n	n	n	n	44
Cc1ccn2c(=O)nc(SCC(=O)N3N=C(c4cccs4)CC3c3ccc(F)cc3)nc2c1 (centres undefined)	54	n	n	n	n	n	46
COC(=O)c1c(NC(=O)Cn2cc([N+](=O)[O-])cn2)sc2c1CCC2	51	n	n	n	n	n	n
N#Cc1ccc(CSc2ccc(S(=O)(=O)N3CCCC3)cn2)cc1	64	n	n	n	n	n	64
Cc1cc2nc(-c3ccc(F)cc3)c(CC(C)(C)C)n2c(C)c1Br	n	x	n	n	x	n	x
CCCN(CC(=O)Nc1ccc(F)c(F)c1F)C(=O)c1cc([N+](=O)[O-])ccc1N1CCOCC1	54	n	n	n	n	n	52
O=C(N=Nc1c(O)[nH]c2ccc(Br)cc12)c1cc(-c2cccs2)nc2ccccc12	n	n	n	n	n	n	x
O=c1c(C=NCCCn2ccnc2)c(-c2ccccc2)[nH]n1-c1nc2ccccc2s1	n	n	n	n	n	n	x
SMILES	FAS TE block	Arr AP2 block	iPSC survival up	Cardio protect	GRIN3A LBD mod	SENP1 inh	FAS-TE conf
COc1ccc(C)cc1Nc1n[n+](-c2ccccc2)c(-c2ccc(NC(C)=O)cc2)s1	n	n	n	n	n	n	x
COC1C(CO)OC(n2c3c(Cl)cccc3c3c4c(c5c6cccc(Cl)c6[nH]c5c32)C(=O)NC4=O)C(O)C1O (centres undefined)	n	n	n	n	n	n	x
c1ccc2sc(-n3cc(C4CCCCC4)nn3)nc2c1	n	x	n	x	x	n	x
Cc1nc2ccc(C(=O)Nc3ccc4c(c3)OCC(=O)N4)cn2c1N(C)C(=O)CCc1ccccc1	n	x	n	n	x	n	x
O=C1NC[C@@H](CCCCN2CCN(CC3CCCCC3)C(=O)C2=O)N(CCC2CCCCC2)C1=O	n	x	n	x	x	n	x
Cc1ccc(S(=O)(=O)N2[C@H](C(C)C)[C@H]3[C@H]4C(=O)N(c5ccccc5)C(=O)[C@H]4CC(=O)[C@H]3[C@@H]2c2ccccc2)cc1	68	x	n	n	x	n	n
O=C(Nc1cccc2c1CCCC2)c1cc(C2CCCCN2S(=O)(=O)c2cccs2)on1 (centres undefined)	n	x	n	n	x	n	x
COc1cc(/C=N/NC(=O)c2cncc(Br)c2)cc([N+](=O)[O-])c1O	58	n	n	n	n	n	70
COc1ccccc1NC(=O)COC(=O)c1cc([N+](=O)[O-])ccc1N1CCCC1	70	n	n	n	n	n	63
C[C@H]1CN([C@@H](C)CO)C(=O)c2cc(NC(=O)Nc3cccc4ccccc34)ccc2O[C@@H]1CN(C)Cc1ccc(-c2ccccc2)cc1	60	n	n	n	11	n	n
Cn1c(/C=C/N(Cc2ccccc2)c2ccccc2)c([N+](=O)[O-])c(=O)n(C)c1=O	57	n	n	n	n	n	47
C[C@@H]1CCCCO[C@@H](CN(C)S(=O)(=O)c2cccs2)[C@@H](C)CN([C@H](C)CO)C(=O)c2cc(NS(=O)(=O)c3ccccc3)ccc2O1	63	x	22	n	x	n	n
Nc1ccc(C#Cc2ccc3c(=O)c4ccccc4oc3c2)cc1	n	n	n	n	n	n	x
C[C@@H]1CN([C@H](C)CO)C(=O)c2cc(NC(=O)Nc3ccc(F)cc3)ccc2O[C@@H](C)CCCCO[C@H]1CN(C)S(=O)(=O)c1ccc(Cl)cc1	69	x	n	n	x	n	n
C[C@@H]1CN([C@@H](C)CO)C(=O)c2cc(Br)cnc2O[C@H]1CN(C)C(=O)Nc1ccccc1	n	x	n	n	x	n	x
Cc1ccc(S(=O)(=O)CCC(=O)OCC(=O)Nc2cccc(S(=O)(=O)N3CCCCC3)c2)cc1	n	x	n	n	x	n	x
O=C(N/N=C/c1cc(Cl)ccc1O)c1ccc(Br)cc1	n	n	n	n	n	n	x
